This note sets out measurements from ChEMBL document CHEMBL3244396, “Synthesis and antileukemic activity of 5-substituted 2,3-dihydro-6,7-bis(hydroxymethyl)-1H-pyrrolizine diesters” (J Med Chem, 1977).

As a reminder, the T/C is the result in the treated group divided by that in the control group, in per cent.

In brackets after ≈: the same amount, converted by molar mass.

In series [1] the test system is P388. Description: Antitumor activity against mouse P388 cells allografted in female CDF1 mouse assessed as disease cures by measuring 30-days host survival at 25 mg/kg, ip administered daily for 9 days as Klucel suspension starting 24 hrs after tumor inoculation relative to control. It counts as functional. The conditions noted are these: route intraperitoneal. Summed up: (§1)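 P388 leukemia given as an ascitic fluid cell inoculum, ip, to mice of the strain and sex in each line. Nine daily ip doses were given in a Klucel (hydroxypropylcellulose) suspension, starting 24 h after inoculation. Read-out is median survival time as %T/C, with >125 taken as significant; a "cure" means 30-day survival.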

Series [2] has as its system L1210. Kind of series: Antileukemic activity against mouse L1210 cells allografted in female BDF1 mouse assessed as change in body weight at 200 mg/kg, ip administered daily for 9 days as Klucel suspension starting 24 hrs after tumor inoculation. It counts as functional. The conditions noted are these: route intraperitoneal. Summed up: (§2)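 Ascitic fluid carrying L1210 cells was inoculated ip. Compound was given ip as a Klucel (hydroxypropylcellulose) suspension in nine daily doses, starting 24 h after inoculation. Body-weight difference (treated minus control) was recorded on day 5. Survival was scored as %T/C of mean survival time.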

Series [3] is described as follows: Cytotoxicity against human 9KB cells treated as ethanol solution. It counts as functional. The following applies: read-out: ED50 (the source's name). The essentials:
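Compound applied as an ethanol solution; activity read out as ED50 under the general screening protocol.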

The test system of series [4] is L1210. Description: Antileukemic activity against mouse L1210 cells allografted in female BDF1 mouse assessed as host mean survival time at 100 mg/kg, ip administered daily for 9 days as Klucel suspension starting 24 hrs after tumor inoculation relative to control. The following applies: route intraperitoneal. It counts as functional. The essentials:
(§3)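 L1210 leukemia given as an ascitic fluid cell inoculum, ip, to mice of the strain and sex in each line. Test material was given ip for nine daily doses starting 24 h after inoculation, in a Klucel (hydroxypropylcellulose) suspension. Read-out is mean survival time as %T/C versus controls, with >125 taken as significant.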

For series [5], the system named is P388. Kind of series: Antitumor activity against mouse P388 cells allografted in female CDF1 mouse assessed as change in body weight at 25 mg/kg, ip administered daily for 9 days as Klucel suspension starting 24 hrs after tumor inoculation. The following applies: route intraperitoneal. It counts as functional. The essentials:
(§4)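 Ascitic fluid carrying P388 cells was inoculated ip. Compound was given ip in nine daily doses, starting 24 h after inoculation, in Klucel (hydroxypropylcellulose) suspension or in saline with Tween-80. Body-weight difference (treated minus control) was recorded on day 5. Survival was scored as %T/C of median survival time, and 30-day survival counted as cure.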

For series [6], the system named is P388. Kind of series: Antitumor activity against mouse P388 cells allografted in female CDF1 mouse assessed as disease cures by measuring 30-days host survival at 12.5 mg/kg, ip administered daily for 9 days as Klucel suspension starting 24 hrs after tumor inoculation relative to control. It counts as functional. The conditions noted are these: route intraperitoneal. Summed up:
as §1

In series [7] the test system is Mus musculus. Description: Toxicity in female CDF1 mouse allografted with mouse P388 cells assessed as animal survival at 12.5 mg/kg, ip administered daily for 9 days as Klucel suspension starting 24 hrs after tumor inoculation. It counts as organism-based. Further details: dose 12.5 mg/kg, route intraperitoneal. The conditions noted are these: in vivo. The essentials:
(§5)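 P-388 leukemia ascitic fluid inoculated ip. Compound given ip as a suspension in Klucel (hydroxypropylcellulose), once daily for nine doses beginning 24 h post-inoculation. Acute toxicity assessed as toxicity-day survivors per group. Survival was followed up to 30 days, with 30-day survival counted as "cure". Follows NCI screening protocols.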

Series [8] has as its system P388. Kind of series: Antitumor activity against mouse P388 cells allografted in female CDF1 mouse assessed as change in body weight at 100 mg/kg, ip administered daily for 9 days as Klucel suspension starting 24 hrs after tumor inoculation. It counts as functional. The conditions noted are these: route intraperitoneal. The essentials: as §4
The subject of series [9] is Mus musculus. Kind of series: Toxicity in female CDF1 mouse allografted with mouse P388 cells assessed as animal survival at 100 mg/kg, ip administered daily for 9 days as Klucel suspension starting 24 hrs after tumor inoculation. The conditions noted are these: in vivo. It counts as organism-based. Further details: dose 100 mg/kg, route intraperitoneal. Summed up: as §5

Series [10] deals with P388. Kind of series: Antitumor activity against mouse P388 cells allografted in female CDF1 mouse assessed as change in body weight at 12.5 mg/kg, ip administered daily for 9 days as Klucel suspension starting 24 hrs after tumor inoculation. It counts as functional. The conditions noted are these: route intraperitoneal. Summed up:
as §4

Series [11] deals with L1210. Description: Antileukemic activity against mouse L1210 cells allografted in female BDF1 mouse assessed as change in body weight at 50 mg/kg, ip administered daily for 9 days as Klucel suspension starting 24 hrs after tumor inoculation. It counts as functional. The conditions noted are these: route intraperitoneal. Summed up: as §2
For series [12], the system named is L1210. Description: Antileukemic activity against mouse L1210 cells allografted in female BDF1 mouse assessed as host mean survival time at 200 mg/kg, ip administered daily for 9 days as Klucel suspension starting 24 hrs after tumor inoculation relative to control. It counts as functional. The following applies: route intraperitoneal. Summed up:
as §3

The subject of series [13] is L1210. Description: Antileukemic activity against mouse L1210 cells allografted in female BDF1 mouse assessed as host mean survival time at 50 mg/kg, ip administered daily for 9 days as Klucel suspension starting 24 hrs after tumor inoculation relative to control. It counts as functional. The following applies: route intraperitoneal. Summed up:
as §3

Series [14] concerns L1210. Kind of series: Antileukemic activity against mouse L1210 cells allografted in female BDF1 mouse assessed as change in body weight at 100 mg/kg, ip administered daily for 9 days as Klucel suspension starting 24 hrs after tumor inoculation. It counts as functional. The following applies: route intraperitoneal. Summed up:
as §2

Series [15] has as its system P388. Kind of series: Antitumor activity against mouse P388 cells allografted in female CDF1 mouse assessed as change in body weight at 50 mg/kg, ip administered daily for 9 days as Klucel suspension starting 24 hrs after tumor inoculation. It counts as functional. The following applies: route intraperitoneal. The essentials:
as §4

Series [16] has as its system Mus musculus. Kind of series: Toxicity in female BDF1 mouse allografted with mouse L1210 cells assessed as animal survival at 200 mg/kg, ip administered daily for 9 days as Klucel suspension starting 24 hrs after tumor inoculation measured on fifth day. It counts as organism-based. Further details: dose 200 mg/kg, route intraperitoneal. The conditions noted are these: in vivo. The essentials:
(§6)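 L1210 leukemia passaged as ascitic fluid and inoculated ip. Test agent given ip as a Klucel (hydroxypropylcellulose) suspension, nine daily doses starting 24 h after tumor inoculation. Acute toxicity read as toxicity-day survivors per group (out of 6), recorded on day 5. Animal weight difference T − C was also recorded. Follows NCI screening protocols.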

The test system of series [17] is Mus musculus. Description: Toxicity in female CDF1 mouse allografted with mouse P388 cells assessed as animal survival at 50 mg/kg, ip administered daily for 9 days as Klucel suspension starting 24 hrs after tumor inoculation. It counts as organism-based. Further details: dose 50 mg/kg, route intraperitoneal. The conditions noted are these: in vivo. Summed up:
as §5

Series [18] has as its system P388. Kind of series: Antitumor activity against mouse P388 cells allografted in female CDF1 mouse assessed as change in body weight at 200 mg/kg, ip administered daily for 9 days as Klucel suspension starting 24 hrs after tumor inoculation. It counts as functional. The following applies: route intraperitoneal. The essentials:
as §4

The test system of series [19] is P388. Kind of series: Antitumor activity against mouse P388 cells allografted in female CDF1 mouse assessed as disease cures by measuring 30-days host survival at 200 mg/kg, ip administered daily for 9 days as Klucel suspension starting 24 hrs after tumor inoculation relative to control. It counts as functional. The conditions noted are these: route intraperitoneal. The essentials:
as §1

Series [20] concerns Mus musculus. Description: Toxicity in female BDF1 mouse allografted with mouse L1210 cells assessed as animal survival at 50 mg/kg, ip administered daily for 9 days as Klucel suspension starting 24 hrs after tumor inoculation measured on fifth day. It counts as organism-based. Further details: dose 50 mg/kg, route intraperitoneal. The following applies: in vivo. Summed up:
as §6

The subject of series [21] is P388. Description: Antitumor activity against mouse P388 cells allografted in female CDF1 mouse assessed as disease cures by measuring 30-days host survival at 100 mg/kg, ip administered daily for 9 days as Klucel suspension starting 24 hrs after tumor inoculation relative to control. It counts as functional. The conditions noted are these: route intraperitoneal. Summed up:
as §1

For series [22], the system named is P388. Kind of series: Antitumor activity against mouse P388 cells allografted in female CDF1 mouse assessed as disease cures by measuring 30-days host survival at 50 mg/kg, ip administered daily for 9 days as Klucel suspension starting 24 hrs after tumor inoculation relative to control. It counts as functional. The conditions noted are these: route intraperitoneal. Summed up:
as §1

In series [23] the test system is Mus musculus. Kind of series: Toxicity in female CDF1 mouse allografted with mouse P388 cells assessed as animal survival at 25 mg/kg, ip administered daily for 9 days as Klucel suspension starting 24 hrs after tumor inoculation. It counts as organism-based. Further details: dose 25 mg/kg, route intraperitoneal. The following applies: in vivo. The essentials: as §5

In the case of `CNC(=O)OCc1c(COC(=O)NC)c(-c2ccc(OC)cc2)n2c1CCC2`, the T/C in the series on P388 [1] was 132%; with L1210 [4], 117%; in the series on P388 [6], 132%; in the series with L1210 [12], 98%; with L1210 [13], 109%; in the series with P388 [19], 55%. The T/C was determined as 129% in the series on P388 [21] and 131% in the series with P388 [22]. Also, the Activity in the series on L1210 [2] was -5 g; in the series with P388 [5], -3.3 g; in the series on Mus musculus [7] it was “Non-toxic”; with P388 [8], -3.7 g; with Mus musculus [9], “Non-toxic”; in the series with P388 [10], -3.2 g. Besides, the Activity with L1210 [11] is reported as -2.3 g; with L1210 [14], -4.8 g; in the series on P388 [15], -4 g; in the series with Mus musculus [16] it was “Non-toxic”; in the series on Mus musculus [17], “Non-toxic”; in the series with P388 [18] it was -3.6 g. The Activity entry in the series with Mus musculus [20] and in the series with Mus musculus [23] was “Non-toxic” in each case. In [3], the EC50 worked out at 21 µg/mL (≈ 54.2 µM).
